Here are results for six compounds from ChEMBL document CHEMBL1143032, “The concise synthesis of chalcone, indanone and indenone analogues of combretastatin A4” (Bioorg Med Chem, 2007).

A short description of test [1]: Inhibition of bovine brain tubulin polymerization. Set-up: species or system Bos taurus. The gist of the method: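 Tubulin assembly assay. The parameter measured was inhibition of the extent of assembly.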
A further test has as its system MCF7. Put plainly: Growth inhibition of MCF7 cells after 48 hrs. The note with it: Homo sapiens, MCF7, 48 h. In kind it is functional.
Another test has as its system CA46. The test can be described thus: Growth inhibition of CA46 cells. In kind it is functional. The settings on record: Homo sapiens.

Where only a bound is given, the exact number is not on record here.

Regarding `COc1ccc(C2=C(C(=O)c3cc(OC)c(O)c(OC)c3)c3cc(O)c(OC)cc3C2=O)cc1O`, it took 36000 nM to reach half-maximal inhibition in test [1] (IC50).
Still for that read-out and setting: the value for `COc1ccc(C2=C(C(=O)c3cc(OC)c(OC)c(OC)c3)C(=O)c3cc(OC)c(OC)c(OC)c32)cc1O` was 20000 nM.
In the test with MCF7, `COc1ccc(/C=C\c2cc(OC)c(OC)c(OC)c2)cc1O` [COMBRETASTATIN A4] returned a GI50 of 26 nM.
In test [1], `COc1ccc(/C=C(/C(=O)c2cc(OC)c(OC)c(OC)c2)c2ccc(OC)cc2)cc1` gave an IC50 of 2500 nM. Also, in the test on MCF7, the GI50 is > 1000 nM.
In test [1], `COc1ccc(/C=C(\C(=O)c2cc(OC)c(OC)c(OC)c2)c2ccc(OC)cc2)cc1` came in with an IC50 of 6600 nM. The GI50 in the test with MCF7 was > 1000 nM.
In the case of `COc1ccc(-c2[nH]c3cc(OC)ccc3c2C(=O)c2cc(OC)c(OC)c(OC)c2)cc1`, in the test on CA46, the GI50 worked out at 45 nM.
